Assay type in all cases: cell-based
One assay has as its system NCM-460 cells. Description: CCK-8 cytotoxicity, normal colon cell line NCM-460. The following applies: Homo sapiens, NCM460, 72 h, read-out: IC50 NCM-460, normal human colon cell line NCM-460, 72 h, CCK-8. The gist of the method: (§1)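 HCT-116 and HCT-15 were grown in McCoy's 5A, and NCM-460 in RPMI 1640, each with 10% FBS and 1% penicillin-streptomycin at 37 °C, 5% CO2. Cells were seeded at 4 × 10^3 per well overnight, then exposed to graded concentrations of test compound for 72 h. Medium was replaced with fresh medium containing 10% CCK-8; A450 was read after 1 h at 37 °C. […] At least three independent experiments.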

Another assay concerns HCT-116 cells. Description: CCK-8 anti-proliferation assay, HCT-116. The following applies: Homo sapiens, HCT-116, 72 h, read-out: IC50 HCT-116, HCT-116 cells, 72 h, CCK-8. The gist of the method: as §1
On the technique in general: Formazan colour is commonly taken as a measure of viable cells.

Another assay has as its system HT-29 cells. Kind of assay: CCK-8 anti-proliferation assay, HT-29. The following applies: Homo sapiens, HT-29, 72 h, read-out: IC50 HT-29, HT-29 cells, 72 h, CCK-8.
The test system of the next assay is HCT-15 cells. Kind of assay: CCK-8 anti-proliferation assay, HCT-15. The following applies: Homo sapiens, HCT-15, 72 h, read-out: IC50 HCT-15, HCT-15 cells, 72 h, CCK-8. The method, boiled down: as §1

Structures are written as SMILES.

Usually IC50 stands for the concentration needed to halve the response being measured. Take `CC1(C)C[C@H]2[C@H]1CC[C@]1(C)CCC[C@@]2(n2cc(C(=O)N3CCNCC3)nn2)C1` [NC-16]: the IC50 in the assay with NCM-460 cells is 26.1 ± 3.1 µM; in the assay on HCT-116 cells it was 17.9 ± 1.01 µM; in the assay with HT-29 cells, 4.02 ± 0.14 µM; in the assay with HCT-15 cells it was 11.7 ± 0.85 µM.
Take `CC1(C)C[C@H]2[C@H]1CC[C@]1(C)CCC[C@@]2(n2cc(C(=O)NCCN)nn2)C1` [NC-14]: the half-maximal inhibitory concentration (IC50) with HT-29 cells is 45.9 ± 11.1 µM.
On to `O=c1[nH]cc(F)c(=O)[nH]1` [5-FU, 5-fluorouracil, reference compound], for which the IC50 with NCM-460 cells was 3.94 ± 1.41 µM; with HCT-116 cells, 1.38 ± 0.21 µM; in the assay on HT-29 cells it was 3.63 ± 0.611 µM; in the assay on HCT-15 cells, 13.3 ± 2.01 µM.
The corresponding values for `CC1(C)C[C@H]2[C@H]1CC[C@]1(C)CCC[C@@]2(n2cc(C(=O)NC3CCNCC3)nn2)C1` [NC-18] are 18.6 ± 4.58 µM, 14.7 ± 1.79 µM, 3.17 ± 0.24 µM and 14.9 ± 0.98 µM.

(Values after article PMC12699372 (RSC Advances, 2025).)
